According to paper PMC4363277 (Amino acids, 2015):

Test system: B16/F1 melanoma cells
Assay: Cytotoxicity in B16/F1 melanoma cells
Format: cell-based, murine
Conditions: 0.1 µM, 3 h incubation at 37 °C, MTT 5 days post treatment
In short: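 B16/F1 cells at 150/well, overnight in CO2 incubator, washed with RPMI 1640, then exposed 3 h at 37 °C to 0.1 µM test compound in binding medium; controls kept in culture medium only. Washed, grown 5 days with medium changed every other day; MTT (0.5 mg/mL) 3 h at 37 °C, formazan dissolved in acidic isopropanol, A570 minus A630. Survival = treated/control absorbance × 100%.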

For “[Cys^3,4,10, D-Phe^7, Arg^11]α-MSH3–13 [(Arg^11)CCMSH]”, which “decrease of survival percentage versus untreated control cells” value is on record?
Its value is 15%.
